PG9 Ab binder: small molecules binding HIV-1 gp120 antibody PG9. TR-FRET gp120-PG9 antibody binding. inhibition, % at 6.7 µM. 360,000 tested, 0.43% active; in the data active means inhibition above about 8.5%
MC4R antag cAMP: antagonists of human melanocortin 4 receptor (MC4R). P32245. MC4R-expressing cells, MTII-stimulated cAMP, LANCE TR-FRET. inhibition, % at 6.5 µM. 360,000 tested, 0.48% active;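 active means inhibition above its plate's cutoff, the mean of tested wells on that plate plus 3 SD, cut at about 29% in these data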
Target sequence (P32245 whole entry, looked up): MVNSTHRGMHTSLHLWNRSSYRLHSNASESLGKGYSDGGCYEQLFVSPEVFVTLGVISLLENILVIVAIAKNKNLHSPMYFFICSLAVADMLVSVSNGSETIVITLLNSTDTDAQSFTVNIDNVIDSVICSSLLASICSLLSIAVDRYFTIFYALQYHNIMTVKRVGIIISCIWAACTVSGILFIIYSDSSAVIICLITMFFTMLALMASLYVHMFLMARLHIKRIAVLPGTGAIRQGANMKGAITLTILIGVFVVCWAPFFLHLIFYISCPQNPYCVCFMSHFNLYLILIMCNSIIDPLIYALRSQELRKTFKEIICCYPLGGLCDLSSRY
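material = U2OS cells stably expressing human melanocortin 4 receptor (MC4R) | also added = Melanotan II challenge | dosing = single nominal compound dose of 6.5 µM | detection = TR-FRET with Eu-cAMP and labeled anti-cAMP, 671 nm | replication = singlicate | timing = compound 30 min, challenge 1 h, detection 1 h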
NR2E3 ag-1: activates human NR2E3 receptor; 360,000 tested, 0.35% active; AID 602229; inhibition of corepressor binding, % at 3.98 µM; Q9Y5X4; CHO-S Gal4-NCOR/VP16-NR2E3 two-hybrid, luciferase;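 active means inhibition above the mean of all tested compounds plus 3 SD, cut at about 70% in these data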;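 further: higher means lower luciferase signal from less NR2E3 corepressor binding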
Target sequence (Q9Y5X4 whole entry, looked up, the tested form may be a part): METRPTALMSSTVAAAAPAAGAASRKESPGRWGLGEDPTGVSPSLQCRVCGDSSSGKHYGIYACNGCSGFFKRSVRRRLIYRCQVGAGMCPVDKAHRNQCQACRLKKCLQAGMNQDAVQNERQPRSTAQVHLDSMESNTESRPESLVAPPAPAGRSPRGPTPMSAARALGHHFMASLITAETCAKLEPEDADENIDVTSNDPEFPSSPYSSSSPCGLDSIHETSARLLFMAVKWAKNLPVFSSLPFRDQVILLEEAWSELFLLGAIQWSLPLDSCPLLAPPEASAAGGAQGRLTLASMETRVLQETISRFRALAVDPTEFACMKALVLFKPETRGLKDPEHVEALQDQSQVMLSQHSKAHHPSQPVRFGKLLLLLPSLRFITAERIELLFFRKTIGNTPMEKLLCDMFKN
MC4R ag barr: human MC4R agonism via beta-arrestin; P32245; U2OS MC4R beta-arrestin complementation, luminescence; percent of melanotan II response, DMSO zero; activation, % at 8.9 µM; 360,000 tested, 0.98% active; AID 540308;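 active means activation above a per-plate cutoff, the mean activation of sample wells on that plate plus 3 SD, cut at about 8% in these data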
NR2E3 ag-2: agonists of human nuclear receptor NR2E3; Q9Y5X4; GST-NR2E3/biotin-RetCOR TR-FRET, 1536-well; inhibition of corepressor binding, % at 4.78 µM; 320,000 tested, 0.12% active;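 active means percent inhibition above the cutoff of mean plus 3 SD of all tested compounds, set per screening campaign, cut at about 20% in these data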
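Format: 1536-well format; test system: GST-NR2E3 and biotin-RetCOR proteins; read-out basis: percent inhibition of TR-FRET ratio; timing: 5 h incubation at 4 °C; detection: time-resolved FRET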
NR1D1 modulator: modulators of human Rev-erb alpha DNA binding. activity, % at 10 µM. AID 1259318. Rev-erbα–FITC-DNA binding, fluorescence polarization, 90 min. 370,000 tested, 0.79% active. P20393;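 active means activity above about 14%, limit read from the data; passing the limit was not always enough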
NR2E3 ag conf: NR2E3 agonism confirmed in two-hybrid assay | AID 624378 | 2,300 tested, 51% active | inhibition, % at 3.98 µM | CHO-S mammalian two-hybrid NR2E3-NCOR, luciferase luminescence | shares compounds with NR2E3 ag-1;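 active means average inhibition above a cutoff equal to the mean inhibition of all tested compounds plus one SD, cut at about 70% in these data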
GAL4-VP16 luc: counter-screen for NR2E3 agonists: GAL4-VP16 reporter inhibitors | shares compounds with NR2E3 ag-1 | CHO-S GAL4-VP16 luciferase reporter, luminescence | inhibition, % at 3.98 µM | 2,300 tested, 29% active | AID 624379;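 active means mean inhibition above a cutoff equal to the average over all tested compounds plus one standard deviation, cut at about 70% in these data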;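 further: luciferase from a UAS reporter driven by GAL4-VP16 transactivation; higher means less reporter light so more repression of VP16 activity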
Large screens that a line does not name were inactive (follow-up assays come after a bar, where shown). Sampled rows, rich in hits. Any-hit rate of the full collection: about 2.7%.

COc1ccc(NS(=O)(=O)c2ccc(C(=O)N3CCCCCC3)cc2)cc1	NR2E3 ag-1 75.6 (no result: NR2E3 ag-2) | NR2E3 ag conf inactive | GAL4-VP16 luc inactive
CN(c1ccccc1)S(=O)(=O)c1cccc(NC(=O)CCNC(=O)c2ccc([N+](=O)[O-])cc2)c1	none (no result: NR2E3 ag-2)
Cc1ccc(NS(=O)(=O)c2ccc3c(c2)C(=O)c2ccccc2C3=O)c(C)c1	none
CCN(CC)C(=O)CC[C@@H]1CC[C@]2(CCCN(Cc3cccs3)C2)O1	none (no result: PG9 Ab binder, MC4R antag cAMP, NR2E3 ag-1, MC4R ag barr, NR2E3 ag-2)
COC(=O)Cn1c(C)nc2c(sc3nc(C)cc(C)c32)c1=O	none (no result: PG9 Ab binder, NR1D1 modulator)
O=C(NC1CCCCC1)C(c1ccco1)N(C(=O)c1csnn1)c1cccc(Cl)c1 (centres undefined)	none
CCOC(=O)c1c(C)nc2c3ccccc3ccn12	none
CC(OCC(O)CN1CCN(S(=O)(=O)c2ccc(Cl)cc2)CC1)c1ccc(Cl)cc1 (centres undefined)	none (no result: NR2E3 ag-2) | NR2E3 ag conf inactive | GAL4-VP16 luc inactive
CC(C)CC(=O)C1CCCN(C(=O)c2ccc3oc(Cc4ccccc4)nc3c2)C1 (centres undefined)	none
O=C(Oc1ccc2c(c1)O/C(=C\c1ccncc1)C2=O)c1ccccc1	none
COc1ccc(C(=O)NCC(=O)N2CCN(c3ccccc3)CC2)cc1	none
CCN(CC)C(=O)Cn1nc(-c2ccncc2)nc1SCC(=O)Nc1ccc(OC)cc1	none
O=C(Cc1ccc(Br)cc1)Nc1ncc([N+](=O)[O-])s1	NR2E3 ag-1 72 | NR2E3 ag conf 97 | GAL4-VP16 luc inactive
Cc1ccc(S(=O)(=O)NCc2ccc(C(=O)N3CCN(c4ccc([N+](=O)[O-])cc4)CC3)cc2)cc1	none | NR2E3 ag conf 82.6 | GAL4-VP16 luc inactive
c1csc(CNc2ncnc3sccc23)c1	NR2E3 ag-1 72.1 | NR2E3 ag conf 84.4 | GAL4-VP16 luc inactive
CC(C)(C)[C@@H]1C=C(C(=O)O)O[C@H](OCCCCO)C1	none
O=C1N[C@H](Cc2ccccc2)COC(=O)[C@H](Cc2ccc(F)cc2)CC/C=C/C[C@H]1CC(=O)N(CCO)Cc1ccccc1	none (no result: NR2E3 ag-2) | NR2E3 ag conf inactive | GAL4-VP16 luc inactive
c1ccc2c(c1)oc1c(NCc3ccc4c(c3)OCO4)ncnc12	NR2E3 ag-1 72.8 (no result: PG9 Ab binder, NR1D1 modulator) | NR2E3 ag conf 89.7 | GAL4-VP16 luc 75.3
CCCCOc1ccc(S(=O)(=O)Nc2ccc(NC(C)=O)cc2)cc1	NR2E3 ag-1 70.2 | NR2E3 ag conf inactive | GAL4-VP16 luc inactive
CC(=O)Nc1ccc(NC(=O)CSc2ncnc3sc(C)c(C)c23)cc1	none
Cn1nc(C(C)(C)C)cc1C(=O)NCc1ccc2c(c1)OCO2	NR2E3 ag-1 105 | NR2E3 ag conf 95 | GAL4-VP16 luc 79
COc1ccc(CC2CCN(c3ncnc4sccc34)CC2)cc1	none (no result: PG9 Ab binder, MC4R antag cAMP, NR2E3 ag-1, MC4R ag barr, NR2E3 ag-2)
CCOC(=O)CSc1nc(N)c(C#N)cc1C#N	none
O=C1Nc2ccccc2N=C(c2ccccc2)C1N(Cc1ccc(F)cc1)C(=O)c1cccnc1 (centres undefined)	none (no result: MC4R antag cAMP, MC4R ag barr, NR2E3 ag-2)
COc1cc2oc(=O)cc(-c3ccc(-c4ccc(C)cc4)cc3)c2c(OC)c1OC	none (no result: NR2E3 ag-2)
CN(C(=O)CSc1nc2ccccc2c(=O)n1-c1ccccc1Cl)C1CCS(=O)(=O)C1 (centres undefined)	none (no result: NR2E3 ag-2)
N=C1SC(c2ccccc2)C(=O)N1c1ncc(Cc2ccccc2Cl)s1 (centres undefined)	none | NR2E3 ag conf inactive | GAL4-VP16 luc inactive
Cc1ccc(S(=O)(=O)N(CC(=O)N/N=C/c2ccccc2C(=O)O)c2cc(Cl)cc(Cl)c2)cc1	none
O=c1c2ccccc2oc2ccccc12	none (no result: NR2E3 ag-2)
CC1CCCCN1S(=O)(=O)c1ccc(N(C(=O)c2cnccn2)C(C(=O)NC2CCCC2)c2cccs2)cc1 (centres undefined)	none
CC1(C(=O)Nc2ccc3[nH]ncc3c2)CCN1C(=O)CCc1ccccc1 (centres undefined)	none (no result: NR2E3 ag-2)
Cc1ccc2c(SCC(=O)NCc3ccco3)nc(-c3ccc(F)cc3)nc2c1	none
CCOC(=O)N1CCN(C(=O)c2ccc(S(=O)(=O)Nc3ccc(C)cc3)cc2)CC1	none (no result: NR2E3 ag-2) | NR2E3 ag conf 81.0 | GAL4-VP16 luc inactive
CN(C)CCNC(=O)c1cccc(-c2cnc3c(NC=O)cc(-c4ccc(F)cc4)cn23)c1	none (no result: NR2E3 ag-2)
COc1cc(C(=O)OCc2cccc(OC)c2OC)ccc1OCC(=O)N1CCOCC1	none
COC(=O)[C@H]1[C@H]2C[C@@H]3c4[nH]c5cc(OC)ccc5c4CCN3C[C@H]2C[C@@H](OC(=O)c2ccc(N)cc2)[C@@H]1OC	none
Cn1nc(CC(=O)NCc2ccc(C(F)(F)F)cc2)c2ccccc2c1=O	none | NR2E3 ag conf 91.3 | GAL4-VP16 luc 78.8
Cc1ccc(C(=O)OCC(=O)Nc2sc3c(c2C#N)CCC3)cc1	none
COc1cccc(-c2csc(N3CCN(C(=O)Nc4ccc(Cl)cc4)CC3)n2)c1	none
Cc1nc(C)c(C(=O)NNS(=O)(=O)c2ccc3ccccc3c2)s1	none | NR2E3 ag conf 81.9 | GAL4-VP16 luc 75.8
Cc1cc(C(=O)Nc2sccc2C#N)c2ccccc2n1	none
Cn1cc(CNCc2ccc(OC(F)(F)F)cc2)c(-c2ccc3c(c2)OCCO3)n1	NR2E3 ag-1 75.8 | NR2E3 ag conf 90.5 | GAL4-VP16 luc 78.6
CCOc1cc2[nH]c(=S)n(CCCN3CCN(C)CC3)c(=O)c2cc1OCC	none (no result: NR2E3 ag-2)
COc1ccc(CC(=O)Nc2cccc(S(=O)(=O)N3CCCCCC3)c2)cc1OC	NR2E3 ag-1 80 | NR2E3 ag conf 90 | GAL4-VP16 luc 77
CC(C(=O)N1CCOCC1)N1C(=O)C2C3C=CC(C4CC34)C2C1=O (centres undefined)	none
COc1ccc(-c2csc(NC(=O)Cc3cc(OC)c(OC)c(OC)c3)n2)cc1OC	none | NR2E3 ag conf inactive | GAL4-VP16 luc inactive
COc1cccc(-c2nc3n(n2)C(c2cccs2)C(C(=O)Nc2cccnc2)=C(C)N3)c1 (centres undefined)	none
O=C(O)c1cccc(-n2cccc2/C=C2/NC(=O)N(c3cccc(Cl)c3)C2=O)c1	none
CC(C)(C)CNC(=O)c1ccc2c(c1)S(=O)(=O)c1cc(Cl)ccc1C2=O	none
COc1ccc(S(=O)(=O)N/N=C\c2ccc3c(c2)OCO3)c(OC)c1	none (no result: NR2E3 ag-2) | NR2E3 ag conf inactive | GAL4-VP16 luc inactive
O=C(c1ccco1)N1CCN(S(=O)(=O)c2ccc(Oc3ccccc3)cc2)CC1	none | NR2E3 ag conf inactive | GAL4-VP16 luc inactive
